CHOP inhibitor = CHOP inhibition in unfolded protein response; CHO-K1 CHOP-promoter luciferase, tunicamycin-induced, 15-18 h; inhibition, % at 10 µM; hit rate 3.8% among 220,000; AID 2732;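 active = compounds that reduced the stress-induced luciferase reporter signal by more than about 70% of percent inhibition, limit read from the data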;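 note: 0% = tunicamycin plus vehicle and 100% = wells without tunicamycin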
S1P3 antagonist = blocks the human S1P3 receptor; Q99500; CHO S1P3 NFAT-BLA reporter, FRET fluorescence, antagonist mode; inhibition, % at 4.98 µM; hit rate 0.27% among 170,000;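 active = inhibition above the plate cutoff, the mean inhibition of test wells on that plate plus 3 SD, cut at about 28% in these data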;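 note: cells challenged with S1P at its EC80 of 0.8 µM; blue over green emission ratio from cleaved BLA substrate after 4 h stimulation; 0% = S1P-stimulated wells and 100% = unstimulated DMSO-only wells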
Hsp70 activator = switches on Hsp70 transcription | HeLa Hsp70 promoter luciferase reporter, luminescence; scaled: vehicle 0, proteasome-inhibitor control 100% | activation, % at 10 µM | hit rate 0.04% among 200,000 | AID 1203;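 active = activation above the mean across all tested compounds plus 3 SD, cutoff set per campaign, cut at about 5.5% in these data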;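 note: 100% = MG132 at 30 µM as the positive control and 0% = DMSO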
MDM2 E3 inh = inhibitors of human Mdm2 E3 ubiquitin ligase | signal enhancement, % at 5 µM | Q00987 | hit rate 0.11% among 210,000 | cell-based MDM2 ubiquitination luciferase reporter, 2 h; 0 = plate control, 100 = twice control, blank-subtracted;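 active = signal enhancement of 30% or more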;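 note: luminescence tracks abundance of the self-degrading MDM2-luciferase fusion protein; higher signal means inhibition of MDM2 E3 ligase activity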
Target sequence (Q00987 whole entry, looked up, the tested form may be a part): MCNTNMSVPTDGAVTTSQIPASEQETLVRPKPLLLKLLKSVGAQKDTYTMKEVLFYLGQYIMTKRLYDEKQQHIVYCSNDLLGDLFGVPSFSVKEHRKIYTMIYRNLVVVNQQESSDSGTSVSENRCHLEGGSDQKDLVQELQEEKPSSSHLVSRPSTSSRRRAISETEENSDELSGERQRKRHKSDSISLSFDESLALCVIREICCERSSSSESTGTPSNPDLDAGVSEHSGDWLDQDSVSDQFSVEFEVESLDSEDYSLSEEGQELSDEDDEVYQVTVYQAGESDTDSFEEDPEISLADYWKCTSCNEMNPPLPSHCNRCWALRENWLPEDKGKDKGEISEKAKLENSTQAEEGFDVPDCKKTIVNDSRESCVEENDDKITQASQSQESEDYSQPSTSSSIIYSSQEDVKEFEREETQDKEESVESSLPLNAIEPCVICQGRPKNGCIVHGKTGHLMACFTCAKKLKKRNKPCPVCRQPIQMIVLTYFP
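test system = mammalian cells stably expressing self-ubiquitinating, self-degrading MDM2 E3–luciferase fusion | quantity = 2000 cells/well | incubation = cell settling 4 h, compound treatment 2 h, both 37 °C | signal = luminescence with SteadyLite reagent, 15 min at room temperature | evaluation = % enhancement relative to plate controls after blank subtraction | benchmarks = plate controls and plate blanks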
* marks the source's active call; other numbers are inactive results; · = no result given. Sampled rows, rich in hits. Any-hit rate of the full collection: about 4%.

SMILES	CHOP inhibitor	S1P3 antagonist	Hsp70 activator	MDM2 E3 inh
CCOc1ccc(NC(=O)c2cn(CC(C)C)c(=O)c3c2c2ccccc2n3C)cc1	89.7*	0.6	0.1	-16.3
O=C(CCCN1C(=O)/C(=C/c2ccccc2)SC1=S)Nc1ccccc1O	82.0*	2.0	-0.2	-12.2
Cc1nn(CC(=O)Nc2ccc(C(C)C)cc2)c(C)c1[N+](=O)[O-]	-0.1	-8.6	-0.2	1.2
CCc1ccc2[nH]c(=O)c(CN(Cc3ccccc3OC)Cc3nnnn3Cc3ccco3)cc2c1	73.5*	9.4	1.1	-1.4
O=C(NC(=S)Nc1cccc(Cl)c1N1CCCCC1)c1cccs1	-1.8	·	0.3	-17.0
Cc1ccc(CSCC(=O)N/N=C/c2sccc2C)cc1	95.1*	·	-0.3	-15.4
CCOCCCNC(=O)Cn1cc2c(n1)CCCCC2	14.2	-8.1	-0.2	-31.5
COc1cccc(NS(=O)(=O)c2c(C)cc(C)cc2C)c1	94.9*	-11.7	0.1	-8.7
CN1CCN(c2oc(COc3ccc(-c4ccccc4)cc3)nc2C#N)CC1	86.9*	8.8	-0.5	-17.8
Cc1ccc2cc(C)c3nnc(SCC(=O)Nc4nc5c(s4)CCCC5)n3c2c1	83.4*	·	0.0	3.6
CN(C)CCCNC(=O)/C(=C\c1ccc(-c2ccc(Br)cc2)o1)NC(=O)c1ccccc1	81.2*	-17.2	-0.3	5.9
CCOc1ccccc1NC(=O)C(NC(=O)C1CCC(C)CC1)C(C)C (stereo unspecified)	72.8*	-6.6	-0.1	-18.1
COc1ccc(C2=NOC3(CC(=O)N(c4ccc(F)cc4)C3=O)C2)cc1 (stereo unspecified)	8.0	10.4	·	-21.6
Clc1ccc(/C=N/NC(=Nc2ccccc2)c2ccccn2)c(Cl)c1	81.1*	·	1.1	-6.9
CC(C)C(=O)Nc1cccc(NC(=S)NC(=O)c2ccc([N+](=O)[O-])cc2)c1	7.4	·	-0.5	-0.9
CCOC(=O)Cc1csc(Nc2ccc(Cl)cc2)n1	-16.2	0.9	1.0	1.6
CCN(CC)C(=O)COc1ccc(-c2nnc(N3CCCCC3)c3ccccc23)cc1	21.0	29.1	-0.3	-9.7
CCOC(=O)c1sc2nccc(N(C)C)c2c1N=CNOCc1ccccc1	75.1*	·	-0.2	-9.9
Cc1sc(NC(=O)CSc2nc(N)cc(N)n2)c(C#N)c1C	26.7	9.5	·	·
Cc1c(C)n(C(=O)CSc2nc3ccccc3[nH]2)c2ccccc12	80.4*	·	-0.4	-13.5
CC/C(=N/NC(=O)CNc1ccc(Cl)cc1C)c1ccccc1	70.3*	-18.7	0.2	-11.5
Cc1nc(N)c(Cc2ccc(Cl)cc2Cl)c(N)n1	34.8	-11.9	-0.1	-2.3
CCn1c(C)cc(/C=C2/NC(=O)N(CC(=O)Nc3cccc(C)c3)C2=O)c1C	51.2	-28.7	-0.3	-3.6
Cc1ccc(-n2nc3c(c2NC(=O)c2c(-c4ccccc4Cl)noc2C)CS(=O)(=O)C3)c(C)c1	7.7	·	-0.2	-4.9
CCC(C)N(C)C1CCN(C(=S)Nc2cccc(SC)c2)CC1 (stereo unspecified)	-2.7	-8.4	0.6	-14.6
SMILES	CHOP inhibitor	S1P3 antagonist	Hsp70 activator	MDM2 E3 inh
Cc1ccc(-c2nc(S(=O)(=O)c3ccc(F)cc3)c(SCC(=O)NCC3CCCO3)o2)cc1 (stereo unspecified)	70.2*	·	-0.3	-1.7
COc1ccc(-c2cc(C3CCN(c4ccc(C(C)=O)cc4[N+](=O)[O-])CC3)[nH]n2)cc1	86.5*	·	-0.2	-28.0
CN(C)CCC1CCN(c2cc(C#N)c(C#N)cc2[N+](=O)[O-])CC1	4.3	-12.8	0.0	-16.0
CCOc1ccc(-c2nnc(N3CCCCC3)c3ccccc23)cc1	79.2*	·	-0.5	-12.9
CC(=O)Nc1nc(-c2ccccc2)nc(-c2ccccc2OC(C)=O)n1	90.4*	28.0	0.2	-5.1
Clc1cccc(-c2nc(-c3ccccn3)no2)c1	59.8	·	-0.6	-39.7
COCCn1c(SCC(=O)Nc2ccc3[nH]c(=O)[nH]c3c2)nc2ccccc2c1=O	0.4	-4.8	·	·
CC(C)NC(=O)NC(=O)CSc1nnc(COc2ccccc2Cl)o1	48.0	·	-0.6	4.7
COc1ccc(C(=O)c2ccccc2)c2c(O)ccc(C(=O)c3ccccc3)c12	85.9*	·	-0.1	-0.3
CC(=O)N(C)c1ccc(NC(=O)C(Sc2ccccc2)c2ccccc2)cc1 (stereo unspecified)	-11.5	-3.9	-0.2	-3.8
N#C/C(=C\Nc1ccc2c(c1)OCCO2)c1nc(-c2ccccc2)cs1	-16.8	-19.6	-0.2	·
Cc1cccc(NC(=O)c2nc[nH]c2C(=O)N[C@@H](C)C(=O)OC(C)(C)C)c1	85.9*	·	·	-10.5
O=C(Cc1cccs1)Nc1ccccn1	40.9	2.1	-0.2	-28.1
O=C(c1cc(-c2cccc(O)c2)on1)N1CCN(C(c2ccccc2)c2ccccc2)CC1	78.0*	-34.1	-0.1	-22.9
CCC(=O)N1CCN(c2ccc(NC(=O)c3ccc(Br)o3)cc2)CC1	22.5	-30.8	0.6	-20.5
Cc1[nH]n(-c2ccccc2)c(=O)c1N=Nc1ccc2c(c1)OCCO2	-10.0	-24.1	0.5	-11.2
Oc1c(C(c2ccco2)N2CCN(C(c3ccccc3)c3ccccc3)CC2)sc2ncnn12 (stereo unspecified)	95.4*	9.8	0.2	-7.4
CCn1c2ccccc2n2c(=O)c(=O)n(CC(=O)Nc3ccc(C(C)C)cc3)nc12	87.0*	-1.5	-0.3	4.9
O=[N+]([O-])/C=C/c1cn(Cc2ccc(F)cc2)c2ccccc12	93.2*	·	0.4	-16.8
CCC(C)[C@H](NC(=O)Nc1ccc(C(C)=O)cc1)C(=O)OC (stereo partly specified)	10.8	8.4	0.2	-13.5
Cc1ccccc1-c1cc(-c2ccccc2O)n[nH]1	79.5*	0.3	0.2	-24.3
OCC1(Cc2ccccc2)CCN(Cc2cnc(-c3cccc4ccccc34)nc2)CC1	36.1	6.2	-0.5	-6.8
CCOc1cc2[nH]c(=S)n(CCCC(=O)NCc3ccco3)c(=O)c2cc1OCC	82.0*	·	-0.3	-14.6
CNc1nnc(-c2cc3cc(Cl)ccc3oc2=O)s1	77.8*	·	-0.2	-4.6
COc1ccc(CCn2c(=S)[nH]c3cc(C(=O)NCc4ccco4)ccc3c2=O)cc1OC	96.0*	10.2	-0.1	-0.2
SMILES	CHOP inhibitor	S1P3 antagonist	Hsp70 activator	MDM2 E3 inh
COCCCNC(=S)Nc1c(C)cc(C)cc1C	-19.7	-16.7	·	3.7
O=C(O)c1cc(N/N=C/c2ccc3c(c2)OCCO3)ccc1Cl	72.2*	-4.5	0.0	-80.5
COc1ccccc1NS(=O)(=O)c1ccc2oc(SCc3ccc(F)cc3)nc2c1	38.7	-12.8	0.0	-6.7
COc1ccc(C2C(C(=O)N3CCN(C)CC3)c3cc(OC)c(OC)cc3C(=O)N2C)cc1 (stereo unspecified)	4.8	-14.1	-0.4	30.6*
Cc1c(C(=O)NCCSCc2ccccc2Cl)cccc1[N+](=O)[O-]	16.5	·	-0.4	-7.4
O=C(Cc1csc(Nc2nc(=S)[nH]c3ccccc23)n1)NCc1cccc(Cl)c1	80.3*	·	-0.4	-7.9
CC(C)c1ccc(S(=O)(=O)/N=C2/C=C(Sc3ncn[nH]3)C(=O)c3ccccc32)cc1	80.9*	-29.2	-0.3	9.8
CCOC(=O)c1c(NC(=S)NC)sc2c1CC(C)(C)SC2	95.5*	-1.3	-0.1	-17.9
